# Measured values published in ChEMBL document CHEMBL3872250, “Structure-activity and in vivo evaluation of a novel lipoprotein lipase (LPL) activator” (Bioorg Med Chem Lett, 2017).
# Activity calls are given as the source filed them. No cut-off for these calls is given here.
# T1: Lipoprotein lipase (Bos taurus) (UniProt P11151)
# T1 sequence (whole entry): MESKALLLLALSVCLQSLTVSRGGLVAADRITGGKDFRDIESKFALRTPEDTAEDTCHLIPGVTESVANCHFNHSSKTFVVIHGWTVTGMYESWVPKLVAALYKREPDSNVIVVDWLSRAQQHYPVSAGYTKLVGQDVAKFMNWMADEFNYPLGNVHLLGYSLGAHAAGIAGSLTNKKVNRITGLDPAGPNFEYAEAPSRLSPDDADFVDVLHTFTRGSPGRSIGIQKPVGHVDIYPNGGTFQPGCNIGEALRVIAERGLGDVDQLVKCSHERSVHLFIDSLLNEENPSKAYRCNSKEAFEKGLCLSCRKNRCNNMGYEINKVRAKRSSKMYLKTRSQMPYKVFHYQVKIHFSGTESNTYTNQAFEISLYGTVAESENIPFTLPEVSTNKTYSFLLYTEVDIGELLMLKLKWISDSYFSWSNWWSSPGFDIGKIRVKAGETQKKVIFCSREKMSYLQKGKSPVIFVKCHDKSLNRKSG
# B1: Lipoprotein lipase (Bos taurus), P11151 (protein)
# chain: T1 sequence (whole entry)
# Legend:
# Rattus norvegicus = assay: In vivo activation of lipoprotein lipase in STZ-induced diabetes rat model relative to control; type: functional
# [1] = molecular target: T1, Lipoprotein lipase (Bos taurus); assay: Inhibition of bovine recombinant lipoprotein lipase at 100 uM using p-Nitrophenyl butyrate as substrate by HTS assay
# In short: (§1)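 Recombinant LPL screened at 100 µM in a 384-well format with p-nitrophenyl butyrate as substrate. […] release was read as absorbance at 405 nm, and activity was expressed as fold change in absorbance.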
# [2] = molecular target: T1, Lipoprotein lipase (Bos taurus); assay: Activation of bovine recombinant lipoprotein lipase at 100 uM using p-Nitrophenyl butyrate as substrate by HTS assay; in short: as §1
# Mus musculus [3] = assay: Reduction in serum triglycerides level in high fat diet fed C57BL/6 mouse at 10 mg/kg, ip administered daily on last week of 4 months study until end; type: functional, organism-based
# In short: (§2)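 Serum triglycerides and cholesterol measured with commercial kits after sacrifice. Mice had four months of high-fat diet, with 10 mg/kg i.p. given in the last week. Mean ± SE, n = 3.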
# Mus musculus [4] = assay: Hepatoprotective activity against high fat diet fed C57BL/6 mouse liver assessed as increase in LC3 level at 10 mg/kg, ip administered daily on last week of 4 months study until end; type: functional, organism-based
# In short: (§3)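 Mice on a high-fat diet for four months were dosed at 10 mg/kg for seven days. Hepatic protein levels of SIRT1 or LC3 were then measured. n = 5 mice; significance at P<0.05.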
# Mus musculus [5] = assay: In vivo activation of lipoprotein lipase in high fat diet fed C57BL/6 mouse assessed as reduction in body weight at 1 to 10 mg/kg, ip administered daily on last week of 4 months study until end; type: functional, organism-based
# In short: (§4)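 Mice fed a high-fat diet (60% kcal from fat) for four months, with daily i.p. dosing at 10 mg/kg during the final week. A dose-response at 1, 5 and 10 mg/kg was used to select the dose. Body weight, total body fat and lean mass were measured by EchoMRI before sacrifice. Mean ± S.D., n = 4.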
# Mus musculus [6] = assay: Toxicity in high fat diet fed C57BL/6 mouse liver assessed as morphological changes at 10 mg/kg, ip administered daily on last week of 4 months study until end by hematoxylin and eosin staining based assay; type: organism-based; details: in vivo, 2922 h
# In short: (§5)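 After four months of high-fat diet with 10 mg/kg i.p. dosing over the final week, livers were examined by gross morphology and size. Sections were stained with hematoxylin and eosin and viewed at 20X to assess lipid accumulation.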
# Mus musculus [7] = assay: Reduction in serum cholesterol level in high fat diet fed C57BL/6 mouse at 10 mg/kg, ip administered daily on last week of 4 months study until end; type: functional, organism-based; in short: as §2
# Mus musculus [8] = assay: Hepatoprotective activity against high fat diet fed C57BL/6 mouse liver assessed as increase in SIRT1 level at 10 mg/kg, ip administered daily on last week of 4 months study until end; type: functional, organism-based; in short: as §3
# [9] = molecular target: T1, Lipoprotein lipase (Bos taurus); assay: Activation of bovine recombinant lipoprotein lipase at 100 uM using p-Nitrophenyl butyrate as substrate by HTS assay relative to NO-1886; in short: as §1
# Mus musculus [10] = assay: In vivo activation of lipoprotein lipase in high fat diet fed C57BL/6 mouse at 10 mg/kg, ip administered daily on last week of 4 months study until end by fluorescence assay; type: functional, organism-based
# Mus musculus [11] = assay: In vivo activation of lipoprotein lipase in high fat diet fed C57BL/6 mouse assessed as reduction in total body fat content at 1 to 10 mg/kg, ip administered daily on last week of 4 months study until end; type: functional, organism-based; in short: as §4
# Mus musculus [12] = assay: Reduction in lipid accumulation in high fat diet fed C57BL/6 mouse liver at 10 mg/kg, ip administered daily on last week of 4 months study until end by hematoxylin and eosin staining based assay; type: functional, organism-based; in short: as §5
# [13] = substrate: CC1(C)CC1(C(=O)NCCCn1ccnc1)c1ccc(F)cc1; assay: Binding affinity to bovine recombinant lipoprotein lipase assessed as Km for substrate using p-Nitrophenyl butyrate as substrate by Lineweaver-Burk plot analysis (reference value: 8.15 mM); details: Bos taurus
molecule,measurement,setting,value
CCOP(=O)(Cc1ccc(C(=O)Nc2ccc(Br)cc2C#N)cc1)OCC [IBROLIPIM],Activity,Rattus norvegicus,59%
O=C(Cc1ccc(S)cc1)NCCCn1ccnc1,inhibition,[1],Active
O=C(Cc1ccc(Cl)cc1)NCCCn1ccnc1,Activity,[2],Active
O=C(Cc1ccccc1)NCCCn1ccnc1,Activity,[2],Active
CC1(C)CC1(C(=O)NCCCCN1CCOCC1)c1ccc(F)cc1 (configuration not stated),Activity,[2],Active
O=C(Cc1ccc(F)cc1)NCCCn1ccnc1,Activity,[2],Active
O=C(Cc1ccc(O)cc1)NCCCn1ccnc1,inhibition,[1],Active
CC1(C)CC1(C(=O)NCCCn1ccnc1)c1ccc(F)cc1 (configuration not stated),Activity,Mus musculus [3],Active
same,Activity,Mus musculus [4],Active
same,Activity,Mus musculus [5],Active
same,Activity,[2],Active
same,Activity,Mus musculus [6],Non-Toxic
same,Activity,Mus musculus [7],Active
same,Activity,Mus musculus [8],Active
same,fold change (FC),[9],2
same,Activity,Mus musculus [10],Active
same,Activity,Mus musculus [11],Active
same,Activity,Mus musculus [12],Active
CC1(C)CC1(C(=O)NCCNc1cccnc1)c1ccc(F)cc1 (configuration not stated),inhibition,[1],Active
CC1(C)CC1(C(=O)NCCCc1csc(N)n1)c1ccc(F)cc1 (configuration not stated),inhibition,[1],Active
Cc1cccnc1CN1CCN(C(=O)C2(c3ccc(F)cc3)CC2(C)C)CC1 (configuration not stated),inhibition,[1],Active
B1,Km,[13],648 µM
